Compound activity as filed in PubChem BioAssay.
TPT1 inhibitor = C. albicans TPT1 enzyme inhibition; inhibition, % at 5 µM; recombinant caTPT1, FP RNA substrate dephosphorylation; 300,000 tested, 0.81% active;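 active = inhibition above the mean of all tested compounds plus 3 SD, set per screening campaign, cut at about 24% in these data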;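 also: plate controls were DMSO alone for no effect and ferristatin control at 100 nM for full effect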
Rpn11 block = blocks the human proteasome subunit Rpn11; O00487; human 26S proteasome, Ub4-pepOG fluorescence polarization; 20S core pre-blocked with epoxomicin; inhibition, % at 20 µM; 360,000 tested, 0.59% active;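 active = inhibition at 20 µM, scaled to each plate's controls, above about 33%, limit read from the data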
CSN inh = inhibitors of human CSN-mediated cullin deneddylation. 360,000 tested, 0.38% active. AID 651999. Q92905. Purified CSN, SCF-Nedd8-OG deneddylation, fluorescence polarization. inhibition, % at 12.5 µM;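 active = pattern-corrected inhibition above about 35%, with an unprinted fluorescence ratio check between 0.5 and 1.5, limit read from the data, passing the limit was not always enough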;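 also: 0% = enzyme with substrate and 100% = substrate without enzyme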
Target sequence (Q92905 whole entry, looked up, one chain of several): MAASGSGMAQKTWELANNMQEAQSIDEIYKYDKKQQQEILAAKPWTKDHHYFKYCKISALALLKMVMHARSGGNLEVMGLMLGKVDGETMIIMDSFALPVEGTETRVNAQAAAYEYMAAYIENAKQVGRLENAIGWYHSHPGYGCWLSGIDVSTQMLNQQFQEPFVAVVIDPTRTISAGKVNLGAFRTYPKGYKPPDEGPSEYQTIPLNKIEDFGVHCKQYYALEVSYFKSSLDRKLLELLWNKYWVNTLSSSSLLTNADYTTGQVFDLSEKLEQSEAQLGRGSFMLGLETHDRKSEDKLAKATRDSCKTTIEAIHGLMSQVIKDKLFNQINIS
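Schedule: reaction 90 min, room temperature / Assay system: HEK293T-derived human Csn5 enzyme / Input: Csn5 at 0.24 nM final / Measure: inhibition of Csn5 cleavage, % / Control set: substrate-only high control, full reaction low control / Technique: fluorescence polarization of the substrate / Buffer or medium: Tris/NaCl/DTT buffer, pH 7.5 / Reagent: SCFSkp2-Nedd8OG substrate at 10 nM final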
SENP1 FRET inh = SENP1 (human) catalytic domain inhibition; recombinant SENP1 catalytic domain, CyPet-SUMO1-YPet FRET cleavage; inhibition, % at 10 µM; 360,000 tested, 0.21% active; AID 624204;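 active = inhibition at least 30% at 10 µM, raw YFP signal under a set limit, fluorescence ratio 0.5 to 1.5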;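 also: 0% = enzyme with DMSO and 100% = no enzyme wells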
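material = recombinant human SENP1 catalytic domain, His6-tagged | quantity = 20 pM enzyme | reagent = 25 nM SUMO1 FRET substrate | compound dosing = 10 µM single point, 0.5% DMSO | timing = 50 min enzyme reaction, room temperature, light-protected | detection = FRET, CFP and YFP emission | control set = no-enzyme low, enzyme-DMSO high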
HNF4A DNA FP = change in binding of human HNF4 alpha to DNA | activity change, % at 10 µM | HNF4a-FITC DNA binding, fluorescence polarization, 1 h | P41235 | 360,000 tested, 0.3% active; in the data active = activity change above about 30%, passing the limit was not always enough
TPT1 inh confirm = confirmation of Candida albicans TPT1 inhibitors. shares compounds with TPT1 inhibitor. recombinant caTPT1, fluorescence polarization, RNase T1 coupled. inhibition, % at 5 µM. 2,400 tested, 74% active;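 active = inhibition above the primary screen limit, the mean inhibition of all tested compounds plus 3 SD, cut at about 25% in these data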
RNase T1 inh = blocks Aspergillus oryzae RNase T1, a TPT1 counter-screen; shares compounds with TPT1 inhibitor; RNase T1 cleavage, fluorescence polarization, 1536-well; inhibition, % at 5 µM; 2,400 tested, 83% active;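 active = inhibition above the solvent-only control well mean plus 3 SD, limit set per screening run, cut at about 23% in these data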;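 also: plate controls were DMSO wells with enzyme for no effect and wells without RNase T1 for full effect; inhibitors block cleavage so intact labeled substrate keeps polarization high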
Target sequence (P00651 whole entry, looked up): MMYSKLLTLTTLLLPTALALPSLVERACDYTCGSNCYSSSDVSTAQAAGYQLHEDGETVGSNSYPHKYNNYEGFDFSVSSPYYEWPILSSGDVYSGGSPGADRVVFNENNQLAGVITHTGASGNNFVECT
The depositor's hits bear a star; . = no result given; + = active, no number. A selection: hits, their analogues and other compounds. The true share with any hit is near 1.6%.

SMILES	TPT1 inhibitor	Rpn11 block	CSN inh	SENP1 FRET inh	HNF4A DNA FP	TPT1 inh confirm	RNase T1 inh
CC(C)CN(C(=O)CN1CCN(c2ccccc2F)CC1)c1c(N)n(CC(C)C)c(=O)[nH]c1=O	-1	-6	-10	-10	-1	.	.
CC(/C=C/c1ccc(N(C)C)cc1)=N\N=C(/N)SC1CC(=O)N(c2ccc(C(=O)O)cc2)C1=O (centres undefined)	26*	.	13	-28	40*	28*	43*
COC(=O)c1ccnc(SCC(=O)c2ccccc2)c1	1	1	1	0	-1	.	.
CCOc1ccc(C(c2c(C)[nH][nH]c2=O)c2c(C)[nH][nH]c2=O)cc1OC	-2	-2	-1	1	6	.	.
CC(=O)N1N=C(c2cccc(NS(C)(=O)=O)c2)CC1c1ccc2c(c1)OCO2 (centres undefined)	3	-4	-4	-2	-1	.	.
O=C(/C=C/c1ccco1)N1CCC(Cc2ccccc2)CC1	131*	23	19	-14	-11	2	2
COc1ccc(Oc2cnc3ccccc3n2)cc1	66*	-6	1	4	-4	4	5
COc1ccc(-n2c(O)c(/C=N/NS(=O)(=O)c3ccc(C)cc3)c3ccccc3c2=O)cc1OC	109*	.	117	-27	86*	70*	86*
COC(=O)c1cnn(-c2nc(-c3ccccc3)cs2)c1N	-1	6	3	2	0	.	.
CCOC(=O)C1CCN(c2ncnc3c2cnn3-c2ccccc2)CC1	-1	-7	5	-2	-3	.	.
Cn1c(=O)oc2cc(S(=O)(=O)N3CCN(c4cccc(Cl)c4)CC3)ccc21	81*	.	16	19	16	24*	33*
COc1ccc(CCNc2nc(-c3ccc(F)cc3)c(CC(=O)O)s2)cc1OC	98*	31	32	-26	4	15	23*
C#CCOCCOCCOCCNc1nc(N2CCN(C(=O)C([C@@H](C)O)n3cc([C@@H](N)CCCCN)nn3)CC2)nc(N2CCN(C(=O)C([C@@H](C)O)n3cc([C@@H](N)CCCCN)nn3)CC2)n1 (some centres undefined)	.	-17	-1	0	8	.	.
O=C(OCCN1C(=O)c2cccc3c(N4CCOCC4)ccc(c23)C1=O)c1ccc(Cl)cc1Cl	59*	-125	-58	-26	-37	64*	70*
COc1cc(/C=C2\SC(=S)N(NS(=O)(=O)c3ccc(C)cc3)C2=O)cc(OC)c1OC	2	0	1	3	-2	.	.
CN1CCc2c(sc3nc(NN)n(-c4ccc(Cl)cc4)c(=O)c23)C1	38*	46*	14	-65	19	18	24*
Cc1csc(Nc2ccccc2)n1	+	2	4	4	2	3	9
COc1cc2cnc(-c3cccnc3)cc2cc1OC	.	2	3	1	1	.	.
CCN(CC)c1ccc(NC(=O)COC(=O)/C=C/c2nc3ccccc3s2)cc1	-1	4	3	0	3	.	.
CC(=O)C1=CCC(c2ccccc2)N(Cc2ccccc2)C1 (centres undefined)	.	.	4	-2	-4	.	.
CCCCNc1cc(NC(C)=O)cc2cc(OC)c(OC)cc12	70*	.	19	3	16	61*	73*
CC(C)(C)c1ccc(C(=O)Nc2nnc(Cc3c[nH]c4ccccc34)s2)cc1	3	5	11	-42	0	.	.
CN(CC(=O)N1CCN(Cc2ccccc2)CC1)S(=O)(=O)c1cccc2nsnc12	0	11	4	2	-1	.	.
Cc1[nH]c2ccccc2c1C(=O)CSC(=S)N(C)C1CCCCC1	128*	-3	3	1	-1	12	14
O=C(CSc1cccc[n+]1[O-])c1ccc(Cl)s1	0	-5	1	1	-1	.	.
SMILES	TPT1 inhibitor	Rpn11 block	CSN inh	SENP1 FRET inh	HNF4A DNA FP	TPT1 inh confirm	RNase T1 inh
CN(C)CCn1cnc2c(c1=N)C(c1ccccc1)c1ccc3ccccc3c1O2 (centres undefined)	2	-25	3	-2	0	.	.
CC1=[N+](C)N(c2ccccc2)C(=O)C1N=Cc1c(Cl)cccc1Cl (centres undefined)	133*	0	-1	-1	1	7	11
Cc1cc(C)nc(SCc2cc(=O)c(OC(=O)c3cc([N+](=O)[O-])ccc3Cl)co2)n1	1	-9	4	3	-4	.	.
O=C(Nc1oc2ccccc2c(=O)c1-c1ccccc1)c1ccco1	.	4	2	0	1	.	.
COc1cc(-c2nc(-c3ccccc3)c(-c3ccc(F)cc3)[nH]2)cc2c1OCO2	3	2	-6	-4	-1	.	.
N#C/C(=C/c1ccc(N2CCOCC2)o1)c1ccc(Cl)cc1	163*	.	8	-30	138	165*	155*
COc1cccc2sc3ccc(NCCC4CCCN4C)cc3c(=O)c12 (centres undefined)	-8	-12	-8	-5	-13	.	.
CC(C)(C)C(=O)NC(=S)NNC(=O)c1sc2ccccc2c1Cl	27*	4	-4	4	0	0	1
Cn1c(SCC(=O)NCC2CCCO2)nnc1-c1cccc(NC(=O)c2ccccc2F)c1 (centres undefined)	31*	-7	0	3	-2	9	10
CCN1CC2=C(OC(N)=C(C#N)C2c2cccs2)/C(=C/c2cccs2)C1 (centres undefined)	34*	38	18	-28	10	25*	36*
COc1ccc(C2CC(c3c(O)cc(C)oc3=O)=NCCS2)c(OC)c1 (centres undefined)	42*	19	7	-20	5	5	12
Oc1c(Cl)cc(Cl)cc1/C=C/c1ccc2cccc(O)c2n1	56*	.	32	-25	10	51*	59*
COc1ccc(-n2c(O)c(/C=N/Nc3nc(C)cc(C)n3)c3ccccc3c2=O)cc1OC	2	28	-3	-57	-2	.	.
N#Cc1c(Sc2ncc(C(F)(F)F)cc2Cl)nsc1C/C=N\OCc1ccccc1Br	55*	.	24	-39	17	35*	37*
CCCCCCSc1ccc(-c2nc3cnccn3c2NCCCC)cc1	.	6	0	-23	9	.	.
Nc1ccc(S(=O)(=O)c2ccc(N3CCOCC3)c(N)c2)cc1	.	-11	-1	-1	-7	.	.
CCOc1ccc(CCN2C(=O)C(=O)N([C@@H](Cc3ccccc3)CN3CCC[C@H]3CN3C(=O)C(=O)NC[C@@H]3Cc3ccccc3)C[C@@H]2Cc2ccccc2)cc1	.	.	2	2	-3	.	.
CCCC(NC(=O)c1c(C)noc1C)C12CC3CC(CC(C3)C1)C2 (centres undefined)	81*	3	3	1	0	25*	35*
COc1cc(/C=C2\C(=O)ON=C2c2ccccc2)cc(Br)c1O	43*	17	10	12	2	138*	139*
COc1ccccc1OC(=O)Nc1ccc(Cl)cc1	41*	-4	1	3	1	4	6
